Source: ChEMBL document CHEMBL2412975 (Bioorg Med Chem, 2013)

Tests used:
[1] = Apparent clearance in human liver microsomes; assay type: ADME, Microsome; details: read-out: CLH(app)
[2] = Cmax in rat at 5 mg/kg, po; assay type: ADME, organism-based; design: dose 5 mg/kg, route oral; details: in vivo
Summary of the method: (§1)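 Rat PK. Oral dose 5 mg/kg given in 0.5% methylcellulose. Cmax and AUC are reported as free drug concentrations. Bioavailability is taken relative to a 1 mg/kg intravenous dose.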

[3] = Half life in rat; assay type: ADME, organism-based; details: in vivo; summary of the method: as §1
[4] = system: Rattus norvegicus; assay: Oral bioavailability in rat at 5 mg/kg; assay type: ADME, organism-based; details: in vivo; summary of the method: as §1
[5] = Volume of distribution at steady state in rat at 1 mg/kg, iv; assay type: ADME, organism-based; design: dose 1 mg/kg, route intravenous; details: in vivo, read-out: Vdss
Summary of the method: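 Rat, single intravenous dose of 1 mg/kg. Steady-state volume of distribution comes from the plasma profile.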

[6] = system: Rattus norvegicus; assay: AUC in rat at 5 mg/kg, po; assay type: ADME, organism-based, Plasma; design: dose 5 mg/kg, route oral; details: in vivo; summary of the method: as §1
[7] = Lipophilicity, log D of the compound; assay type: physicochemical; details: octanol/water
[8] = Metabolic stability in human liver microsomes assessed as compound remaining after 1 hr; assay type: ADME, Microsome; details: read-out: Stability
Summary of the method: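 Human liver microsomes incubated with compound for 1 h. Read-out is percent of parent remaining.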

Nc1ncnc2c1C(=O)N(c1ccc(C3CCN(C(=O)[C@H]4CC[C@@H](O)CC4)CC3)cc1)CCO2
CLint scaled [1]: < 8 mL/min/kg

CC(C)[C@H](CO)NC(=O)C[C@H]1CC[C@H](c2ccc(N3CCOc4ncnc(N)c4C3=O)cc2)CC1
CLint scaled [1]: < 8 mL/min/kg

Nc1ncnc2c1C(=O)N(c1ccc([C@H]3CC[C@H](CC(=O)N4CCCC4)CC3)cc1)CCO2
CLint scaled [1]: 15 mL/min/kg

Nc1ncnc2c1C(=O)N(c1ccc([C@H]3CC[C@H](CC(=O)N4CC[C@@H](O)C4)CC3)cc1)CCO2
CLint scaled [1]: < 8 mL/min/kg

Nc1ncnc2c1C(=O)N(c1ccc([C@H]3CC[C@H](CC(=O)N4CCOCC4)CC3)cc1)CCO2
Cmax [2]: 425 ng/mL
half-life [3]: 2 h
F [4]: 77%
Vd [5]: 1.2 L/kg
AUC [6]: 838 ng·h/mL
CLint scaled [1]: < 8 mL/min/kg

CN1CCN(C(=O)C[C@H]2CC[C@H](c3ccc(N4CCOc5ncnc(N)c5C4=O)cc3)CC2)CC1=O
CLint scaled [1]: 9 mL/min/kg

COC1CCN(C(=O)C[C@H]2CC[C@H](c3ccc(N4CCOc5ncnc(N)c5C4=O)cc3)CC2)CC1
CLint scaled [1]: 107 mL/min/kg

Nc1ncnc2c1C(=O)N(c1ccc([C@H]3CC[C@H](CC(=O)N4CC(O)C4)CC3)cc1)CCO2
CLint scaled [1]: < 8 mL/min/kg

CC(=O)N1CCC(c2ccc(N3CCOc4ncnc(N)c4C3=O)cc2)CC1
CLint scaled [1]: < 8 mL/min/kg

CC(C)C(=O)N1CCC(c2ccc(N3CCOc4ncnc(N)c4C3=O)cc2)CC1
CLint scaled [1]: 11 mL/min/kg

Nc1ncnc2c1C(=O)N(c1ccc(C3CCN(C(=O)C4CCCCC4)CC3)cc1)CCO2
CLint scaled [1]: 41 mL/min/kg

Nc1ncnc2c1C(=O)N(c1ccc(C3CCN(C(=O)C4CCOCC4)CC3)cc1)CCO2
CLint scaled [1]: < 8 mL/min/kg

Nc1ncnc2c1C(=O)N(c1ccc(C3CCN(C(=O)c4cnon4)CC3)cc1)CCO2
CLint scaled [1]: < 8 mL/min/kg

Nc1ncnc2c1C(=O)N(c1ccc(C3CCN(C(=O)c4ccccc4)CC3)cc1)CCO2
CLint scaled [1]: < 8 mL/min/kg

Nc1ncnc2c1C(=O)N(c1ccc(C3CCN(C(=O)c4ccno4)CC3)cc1)CCO2
CLint scaled [1]: 13 mL/min/kg

Nc1ncnc2c1C(=O)N(c1ccc(C3CCN(C(=O)c4ccon4)CC3)cc1)CCO2
CLint scaled [1]: 12 mL/min/kg

N#CC[C@H]1CC[C@H](c2ccc(N3CCOc4ncnc(N)c4C3=O)cc2)CC1
Cmax [2]: 174 ng/mL
half-life [3]: 3.1 h
F [4]: 85%
Vd [5]: 2 L/kg
AUC [6]: 801 ng·h/mL
CLint scaled [1]: < 8 mL/min/kg

CC(C)(O)C[C@H]1CC[C@H](c2ccc(N3CCOc4ncnc(N)c4C3=O)cc2)CC1
Cmax [2]: 171 ng/mL
half-life [3]: 2.6 h
F [4]: 100%
Vd [5]: 1.3 L/kg
AUC [6]: 1260 ng·h/mL
CLint scaled [1]: < 8 mL/min/kg

CC(C)(N)C[C@H]1CC[C@H](c2ccc(N3CCOc4ncnc(N)c4C3=O)cc2)CC1
CLint scaled [1]: 12 mL/min/kg

Cc1noc(C[C@H]2CC[C@H](c3ccc(N4CCOc5ncnc(N)c5C4=O)cc3)CC2)n1
Cmax [2]: 118 ng/mL
logD [7]: 2.3
half-life [3]: 2.7 h
F [4]: 53%
Vd [5]: 1.2 L/kg
AUC [6]: 727 ng·h/mL
CLint scaled [1]: < 8 mL/min/kg

Cc1nnc(C[C@H]2CC[C@H](c3ccc(N4CCOc5ncnc(N)c5C4=O)cc3)CC2)o1
CLint scaled [1]: < 8 mL/min/kg

Cc1nnc(C[C@H]2CC[C@H](c3ccc(N4CCOc5ncnc(N)c5C4=O)cc3)CC2)s1
CLint scaled [1]: < 8 mL/min/kg

Cc1nnc(C[C@H]2CC[C@H](c3ccc(N4CCOc5ncnc(N)c5C4=O)cc3)CC2)[nH]1
CLint scaled [1]: < 8 mL/min/kg

Cc1nnc(C[C@H]2CC[C@H](c3ccc(N4CCOc5ncnc(N)c5C4=O)cc3)CC2)n1C
CLint scaled [1]: < 8 mL/min/kg

Cc1noc(CC[C@H]2CC[C@H](c3ccc(N4CCOc5ncnc(N)c5C4=O)cc3)CC2)n1
CLint scaled [1]: 82 mL/min/kg

Nc1ncnc2c1CN(c1ccc([C@H]3CC[C@H](CCO)CC3)cc1)CCO2
CLint scaled [1]: 11 mL/min/kg

Cc1nc(N)c2c(n1)OCCN(c1ccc([C@H]3CC[C@H](CC(=O)O)CC3)cc1)C2=O
CLint scaled [1]: < 8 mL/min/kg

Nc1ccnc2c1C(=O)N(c1ccc([C@H]3CC[C@H](CC(=O)O)CC3)cc1)CCO2
CLint scaled [1]: 8.4 mL/min/kg

Nc1ncnc2c1C(=O)N(c1ccc([C@H]3CC[C@H](CCC(=O)O)CC3)cc1)CCO2
CLint scaled [1]: < 8 mL/min/kg

CN(CC(=O)O)C(=O)C[C@H]1CC[C@H](c2ccc(N3CCOc4ncnc(N)c4C3=O)cc2)CC1
CLint scaled [1]: < 8 mL/min/kg

Nc1ncnc2c1C(=O)N(c1ccc([C@H]3CC[C@H](Cc4nnn[nH]4)CC3)cc1)CCO2
CLint scaled [1]: < 8 mL/min/kg

NC(=O)C[C@H]1CC[C@H](c2ccc(N3CCOc4ncnc(N)c4C3=O)cc2)CC1
Cmax [2]: 273 ng/mL
half-life [3]: 4.3 h
F [4]: 88%
Vd [5]: 1.6 L/kg
AUC [6]: 810 ng·h/mL
CLint scaled [1]: < 8 mL/min/kg

CCNC(=O)C[C@H]1CC[C@H](c2ccc(N3CCOc4ncnc(N)c4C3=O)cc2)CC1
CLint scaled [1]: < 8 mL/min/kg

Nc1ncnc2c1C(=O)N(c1ccc([C@H]3CC[C@H](CC(=O)NC4CCCC4)CC3)cc1)CCO2
CLint scaled [1]: 39 mL/min/kg

Nc1ncnc2c1C(=O)N(c1ccc([C@H]3CC[C@H](CC(=O)O)CC3)cc1)CCO2 [PF-04620110]
Cmax [2]: 225 ng/mL
remaining at 1 h [8]: 93%
half-life [3]: 7.3 h
Vd [5]: 1.8 L/kg
AUC [6]: 565 ng·h/mL
CLint scaled [1]: < 8 mL/min/kg
